Here are results for four compounds from ChEMBL document CHEMBL3525942, “Disposition and metabolism of [14C]SB-649868, an orexin 1 and 2 receptor antagonist, in humans” (Drug Metab Dispos, 2011).

Data set [1] has as its system Plasma. The experiment in a line: Drug level in human plasma assessed as radioactivity treated with [14C]SB-649868 at 30 mg, po single dose after 3 hrs by HPLC-MSn analysis. The following applies: in vivo. The class given is ADME, organism-based. On the set-up: dosed compound name [14C]SB-649868. The procedure, abridged: (§1)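 Plasma taken 3, 12, 24 and 48 h after one oral 30 mg [14C] dose, extracted, and run on radio-HPLC: C8 column, 45 mM ammonium acetate pH 3.8 and acetonitrile gradient, 1 ml/min. Fractions collected into scintillant plates and counted 5 min. Extraction recovery measured; data corrected when recovery was <85%. Values are % of plasma radioactivity, BQL 1%; n=7 at 3 and 12 h.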

Data set [2] relates to Plasma. Nature of the data set: Drug level in human plasma assessed as radioactivity treated with [14C]SB-649868 at 30 mg, po single dose after 12 hrs by HPLC-MSn analysis. The class given is ADME, organism-based. The arrangement: dosed compound name [14C]SB-649868. To be noted: in vivo. The procedure, abridged: as §1
Data set [3] concerns Plasma. Nature of the data set: Drug level in human plasma assessed as radioactivity treated with [14C]SB-649868 at 30 mg, po single dose after 24 hrs by HPLC-MSn analysis. The following applies: in vivo. On the set-up: dosed compound name [14C]SB-649868. The class given is ADME, organism-based. Summed up:
as §1

In data set [4] the test system is Plasma. The experiment in a line: Drug level in human plasma assessed as radioactivity treated with [14C]SB-649868 at 30 mg, po single dose after 48 hrs by HPLC-MSn analysis. Type of data set: ADME, organism-based. The arrangement: dosed compound name [14C]SB-649868. The following applies: in vivo. Summed up: as §1
The nature of data set [5]: Drug level in human feces treated with [14C]SB-649868 at 30 mg, po single dose by HPLC-MSn analysis. The following applies: in vivo.
A short description of data set [6]: Drug level in human urine treated with [14C]SB-649868 at 30 mg, po single dose after 0 to 72 hrs by HPLC-MSn analysis. The following applies: in vivo, 0-72 h.
A short description of data set [7]: Terminal phase half life in human at 10 to 60 mg. The class given is ADME, organism-based. On the set-up: dosed compound name [14C]SB-649868. The following applies: in vivo, read-out: Compound recovery (converted).
Data set [8] can be described thus: Elimination half life in rat. Type of data set: ADME, organism-based. The arrangement: dosed compound name [14C]SB-649868. To be noted: in vivo, read-out: Compound recovery.
A short description of data set [9]: Elimination half life in dog. Type of data set: ADME, organism-based, Canis lupus familiaris. On the set-up: dosed compound name [14C]SB-649868. To be noted: in vivo, read-out: Compound recovery.
The test system of data set [10] is Plasma. Nature of the data set: Drug recovery in human plasma at 30, po single dose after 48 hrs by HPLC-MSn analysis. The class given is ADME, organism-based. On the set-up: dosed compound name [14C]SB-649868. The procedure, abridged: as §1
Data set [11] concerns Plasma. The experiment in a line: Drug recovery in human plasma at 30, po single dose after 3 hrs by HPLC-MSn analysis. The class given is ADME, organism-based. The arrangement: dosed compound name [14C]SB-649868. The procedure, abridged:
as §1

In data set [12] the test system is Homo sapiens. The experiment in a line: AUC (0 to infinity) in human plasma treated with [14C]SB-649868 at 30 mg, po single dose. The arrangement: dosed compound name [14C]SB-649868. Type of data set: ADME, organism-based. To be noted: in vivo. The procedure, abridged: (§2)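 Eight healthy men given one oral 30 mg [14C] capsule. Plasma sampled 0.25–96 h. Parent measured in 50 µl plasma after acetonitrile precipitation with deuterated internal standard, by HPLC-MS/MS (positive-ion MRM). Calibration 5–5000 ng/ml, 1/x2 weighted. Noncompartmental analysis: t1/2 = ln2/λz, linear-up/log-down trapezoid AUC, CL/F = Dose/AUC0-inf.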

Data set [13] deals with Homo sapiens. The experiment in a line: AUC (0 to t) in human plasma treated with [14C]SB-649868 at 30 mg, po single dose. On the set-up: dosed compound name [14C]SB-649868. The class given is ADME, organism-based. To be noted: in vivo. Summed up:
as §2

Data set [14] concerns Homo sapiens. The experiment in a line: Cmax in human plasma treated with [14C]SB-649868 at 30 mg, po single dose. The class given is ADME, organism-based. On the set-up: dosed compound name [14C]SB-649868. To be noted: in vivo. The procedure, abridged:
as §2

Data set [15] relates to Homo sapiens. The experiment in a line: Tmax in human plasma treated with [14C]SB-649868 at 30 mg, po single dose. Type of data set: ADME, organism-based. The arrangement: dosed compound name [14C]SB-649868. To be noted: in vivo. Summed up:
as §2

For data set [16], the system named is Homo sapiens. The experiment in a line: Apparent half life in human plasma treated with [14C]SB-649868 at 30 mg, po single dose. Type of data set: ADME, organism-based. On the set-up: dosed compound name [14C]SB-649868. The following applies: in vivo. Summed up: as §2
Data set [17] concerns Homo sapiens. The experiment in a line: Apparent oral clearance in human plasma treated with [14C]SB-649868 at 30 mg, po single dose. Type of data set: ADME, organism-based. The arrangement: dosed compound name [14C]SB-649868. The following applies: in vivo. Summed up:
as §2

SMILES strings stand for the structures.

For the compound `Cc1nc(C(=O)N2CCCC[C@H]2CN)c(-c2ccc(F)cc2)s1`, the Compound recovery in the data set with Plasma [1] was determined as 1.3%; in the data set with Plasma [2], 1%; with Plasma [3] it was 1.9%; in the data set on Plasma [4], 3%; in data set [5] it was 1.5%; in [6], 0.6%.
As to `Cc1nc(C(=O)N2CCCC[C@H]2Cn2ccc3c(O)cccc3c2=O)c(-c2ccc(F)cc2)s1`, the Compound recovery is on record as 0.7% in data set [5] and “Below quantification limit” in data set [6].
As to `Cc1nc(C(=O)N2CCCC[C@H]2CNC(=O)c2cccc3occc23)c(-c2ccc(F)cc2)s1` [SB-649868], the Compound recovery with Plasma [1] was 67.7%; in the data set on Plasma [2] it was 33.2%; with Plasma [3], 9.8%; in the data set on Plasma [4], under 1; with Plasma [10], 34%; in the data set on Plasma [11] it was 97%. Also, the Compound recovery with Homo sapiens [12] came out at 8300 ng·h/mL; in the data set on Homo sapiens [13], 8200 ng·h/mL; in the data set with Homo sapiens [14] it was 1.2 µg/mL; in the data set on Homo sapiens [15], 4 h; with Homo sapiens [16] it was 4.8 h; in the data set with Homo sapiens [17] it was 3610 mL/h. Moreover, the Compound recovery entry in [5] and in [6] was “Below quantification limit” each time. Also, the half-life in data set [7] was 2.2 h; in [8], under 1 h; in data set [9] it was under 1 h.
`Cc1nc(C(=O)N2CCCC[C@H]2CNC(=O)c2cccc3oc(O)cc23)c(-c2ccc(F)cc2)s1` had a Compound recovery in data set [6] of 0.6%.
